Activity calls are given as the source filed them. The calls are words filed in the database; no cut-off is given here.
Experiments:
[1] = target: T1, Toll-like receptor 9 (Mus musculus) (UniProt Q9EQU3); assay: Antagonist activity at mouse TLR9 expressed in HEK293 cells assessed as inhibition of 5'-CTATCTGTCGTTCTCTGT-3'-induced NF-kappaB activation by SEAP reporter gene assay; assay type: functional, cell-based
T1 sequence (whole entry): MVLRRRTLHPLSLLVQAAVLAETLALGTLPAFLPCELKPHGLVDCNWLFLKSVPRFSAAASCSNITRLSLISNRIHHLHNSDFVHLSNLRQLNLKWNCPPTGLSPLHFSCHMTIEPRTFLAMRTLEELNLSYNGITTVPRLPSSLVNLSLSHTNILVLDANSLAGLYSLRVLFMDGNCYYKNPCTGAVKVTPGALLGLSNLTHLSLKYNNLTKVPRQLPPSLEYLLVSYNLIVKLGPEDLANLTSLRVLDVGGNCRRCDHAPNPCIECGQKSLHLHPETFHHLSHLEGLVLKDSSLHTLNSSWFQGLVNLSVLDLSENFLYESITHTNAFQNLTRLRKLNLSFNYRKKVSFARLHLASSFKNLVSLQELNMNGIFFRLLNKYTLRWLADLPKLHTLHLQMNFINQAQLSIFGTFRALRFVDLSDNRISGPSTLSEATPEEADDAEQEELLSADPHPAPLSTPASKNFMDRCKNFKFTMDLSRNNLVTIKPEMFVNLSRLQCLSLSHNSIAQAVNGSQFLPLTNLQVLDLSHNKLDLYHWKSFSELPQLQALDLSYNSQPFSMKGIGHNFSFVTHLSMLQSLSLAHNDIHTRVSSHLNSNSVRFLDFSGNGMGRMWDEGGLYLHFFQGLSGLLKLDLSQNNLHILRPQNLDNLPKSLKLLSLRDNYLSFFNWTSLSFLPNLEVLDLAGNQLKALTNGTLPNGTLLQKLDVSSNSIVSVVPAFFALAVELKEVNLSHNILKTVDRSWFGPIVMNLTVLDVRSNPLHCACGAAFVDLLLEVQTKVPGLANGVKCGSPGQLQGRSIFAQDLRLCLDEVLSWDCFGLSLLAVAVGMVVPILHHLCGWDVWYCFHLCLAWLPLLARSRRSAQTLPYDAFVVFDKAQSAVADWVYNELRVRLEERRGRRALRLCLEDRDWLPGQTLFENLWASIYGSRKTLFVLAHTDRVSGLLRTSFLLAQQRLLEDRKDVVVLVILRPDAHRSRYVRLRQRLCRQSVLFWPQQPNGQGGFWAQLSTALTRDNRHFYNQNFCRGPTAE
Summary of the method: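 Mouse TLR9-HEK293 cells were transfected with a SEAP reporter for 6 h. They were then stimulated for 18 h with agonist (0.25 or 0.5 µg/mL) plus increasing antagonist concentrations or set agonist:antagonist ratios. Quanti-Blue read-out, reported as % NF-κB activity with agonist alone as 100%.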

[2] = target: T1, Toll-like receptor 9 (Mus musculus); assay: Agonist activity at mouse TLR9 expressed in HEK293 cells assessed as activation of NF-kappaB at 10 ug/mL by SEAP reporter gene assay; assay type: functional, cell-based
Summary of the method: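 HEK293 cells stably expressing mouse TLR9 were transiently transfected with a SEAP reporter for 6 h. Compounds were added at 10 µg/mL for 18 h. SEAP was read with Quanti-Blue substrate and expressed as fold change in NF-κB activity.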

[3] = target: T2, Toll-like receptor 9 (Homo sapiens) (UniProt Q9NR96); assay: Antagonist activity at TLR9 in human PBMC assessed as inhibition of 5'-TCTGTCRTTCT-X-TCTTRCTGTCT-5'-induced NF-kappaB activation at 40 ug/mL treated 1 hr before induction measured after 2 hrs; assay type: functional
T2 sequence (whole entry): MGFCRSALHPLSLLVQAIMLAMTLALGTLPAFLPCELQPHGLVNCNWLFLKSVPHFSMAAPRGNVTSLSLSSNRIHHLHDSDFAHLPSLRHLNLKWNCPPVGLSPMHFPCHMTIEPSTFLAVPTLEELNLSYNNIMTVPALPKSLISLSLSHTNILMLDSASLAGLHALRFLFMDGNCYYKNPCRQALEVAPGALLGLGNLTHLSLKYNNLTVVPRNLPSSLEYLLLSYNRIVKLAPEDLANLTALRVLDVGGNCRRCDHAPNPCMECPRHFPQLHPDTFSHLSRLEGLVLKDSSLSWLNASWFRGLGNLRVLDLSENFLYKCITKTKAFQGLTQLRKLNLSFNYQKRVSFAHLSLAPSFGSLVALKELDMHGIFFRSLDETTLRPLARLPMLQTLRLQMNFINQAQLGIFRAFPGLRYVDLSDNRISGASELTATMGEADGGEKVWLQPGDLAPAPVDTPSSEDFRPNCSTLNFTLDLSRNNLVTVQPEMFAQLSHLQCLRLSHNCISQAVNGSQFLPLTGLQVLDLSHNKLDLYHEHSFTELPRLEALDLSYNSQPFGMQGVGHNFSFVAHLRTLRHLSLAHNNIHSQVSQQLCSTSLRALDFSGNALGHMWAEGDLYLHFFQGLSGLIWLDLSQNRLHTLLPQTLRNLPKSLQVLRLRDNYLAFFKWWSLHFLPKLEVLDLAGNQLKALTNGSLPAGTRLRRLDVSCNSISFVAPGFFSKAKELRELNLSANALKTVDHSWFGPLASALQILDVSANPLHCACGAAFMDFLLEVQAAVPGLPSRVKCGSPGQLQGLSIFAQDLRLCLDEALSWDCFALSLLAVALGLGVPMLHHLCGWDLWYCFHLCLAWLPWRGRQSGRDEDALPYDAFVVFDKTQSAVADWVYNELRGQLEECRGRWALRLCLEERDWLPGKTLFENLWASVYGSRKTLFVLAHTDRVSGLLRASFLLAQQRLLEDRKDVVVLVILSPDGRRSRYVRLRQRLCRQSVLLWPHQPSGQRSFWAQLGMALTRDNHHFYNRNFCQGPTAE
Summary of the method: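 Human PBMCs plated at 1×10^7 cells/well were preincubated with antagonist at the indicated concentrations for 1 h. TLR9 or TLR7/8 agonist was then added for 2 h. Nuclear extracts were analysed for NF-κB by EMSA. One representative donor of three.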

[4] = tested on: PBMC; assay: (§1) Induction of IP10 secretion in human PBMC; assay type: functional, cell-based
Summary of the method: (§2)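 Human PBMCs (5×10^6/mL; 1×10^6 per well) were cultured 24 h with TLR9 agonist 5 µg/mL or TLR7/8 agonist 100 µg/mL, alone or with antagonist at 1:4. Compounds were dissolved in PBS. Supernatant cytokines were measured by Luminex human 25-plex bead assay. One representative donor of six.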

[5] = tested on: PBMC; assay: Induction of MIP1beta secretion in human PBMC; assay type: functional, cell-based; summary of the method: as §2
[6] = tested on: PBMC; assay: Induction of MCP1 secretion in human PBMC; assay type: functional, cell-based; summary of the method: as §2
[7] = tested on: PBMC; assay: Induction of IL6 secretion in human PBMC; assay type: functional, cell-based; summary of the method: as §2
[8] = tested on: PBMC; assay: Induction of IFNalpha secretion in human PBMC; assay type: functional, cell-based; summary of the method: as §2
[9] = tested on: PBMC; assay: Induction of TNFalpha secretion in human PBMC; assay type: functional, cell-based; summary of the method: as §2
[10] = tested on: PBMC; assay: Induction of IL12 secretion in human PBMC; assay type: functional, cell-based; summary of the method: as §2
[11] = tested on: PBMC; assay: Induction of IFN-gamma secretion in human PBMC; assay type: functional, cell-based; summary of the method: as §2
[12] = tested on: PBMC; assay: as §1; assay type: functional, cell-based; summary of the method: as §2; remark: listed apart in the source
[13] = tested on: PBMC; assay: Induction of MIG secretion in human PBMC; assay type: functional, cell-based; summary of the method: as §2
[14] = tested on: PBMC; assay: Inhibition of 5'-TCTGTCRTTCT-X-TCTTRCTGTCT-5'-induced cytokines secretion in human PBMC at 1:5 agonist to drug ratio; assay type: functional, cell-based
Summary of the method: (§3)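 Human PBMCs isolated from healthy volunteer blood by Ficoll gradient, cultured at 1×10^6/200 μL in supplemented RPMI 1640 with 10% heat-inactivated FBS. Treated for 24 h with agonist and/or antagonist dissolved in PBS; TLR9 agonist at 5 μg/mL, TLR7/8 agonist at 100 μg/mL. Supernatant cytokines/chemokines by Luminex human 25-plex bead assay; unstimulated cells as control.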

[15] = tested on: PBMC; assay: Inhibition of 5'-UGCUGUUCUG-X-GUCUUGUCGU-5'-induced cytokines secretion in human PBMC at 1:5 agonist to drug ratio; assay type: functional, cell-based; summary of the method: as §3
[16] = tested on: PBMC; assay: Inhibition of 5'-TCTGTCRTTCT-X-TCTTRCTGTCT-5'-induced chemokines secretion in human PBMC at 1:5 agonist to drug ratio; assay type: functional, cell-based; summary of the method: as §3
[17] = tested on: PBMC; assay: Inhibition of 5'-UGCUGUUCUG-X-GUCUUGUCGU-5'-induced chemokines secretion in human PBMC at 1:5 agonist to drug ratio; assay type: functional, cell-based; summary of the method: as §3
[18] = tested on: PBMC; assay: Inhibition of 5'-TCTGTCRTTCT-X-TCTTRCTGTCT-5'-induced human PBMC proliferation treated 72 hrs before induction; assay type: functional, cell-based
[19] = target: Toll-like receptor 7 (Homo sapiens) (UniProt Q9NYK1); assay: Antagonist activity at TLR7/8 in human PBMC assessed as inhibition of 5'-UGCUGUUCUG-X-GUCUUGUCGU-5'-induced NF-kappaB activation in human PBMC at 400 ug/mL treated 1 hr before induction measured after 2 hrs
Toll-like receptor 7 (Homo sapiens), sequence (Q9NYK1 whole entry, looked up): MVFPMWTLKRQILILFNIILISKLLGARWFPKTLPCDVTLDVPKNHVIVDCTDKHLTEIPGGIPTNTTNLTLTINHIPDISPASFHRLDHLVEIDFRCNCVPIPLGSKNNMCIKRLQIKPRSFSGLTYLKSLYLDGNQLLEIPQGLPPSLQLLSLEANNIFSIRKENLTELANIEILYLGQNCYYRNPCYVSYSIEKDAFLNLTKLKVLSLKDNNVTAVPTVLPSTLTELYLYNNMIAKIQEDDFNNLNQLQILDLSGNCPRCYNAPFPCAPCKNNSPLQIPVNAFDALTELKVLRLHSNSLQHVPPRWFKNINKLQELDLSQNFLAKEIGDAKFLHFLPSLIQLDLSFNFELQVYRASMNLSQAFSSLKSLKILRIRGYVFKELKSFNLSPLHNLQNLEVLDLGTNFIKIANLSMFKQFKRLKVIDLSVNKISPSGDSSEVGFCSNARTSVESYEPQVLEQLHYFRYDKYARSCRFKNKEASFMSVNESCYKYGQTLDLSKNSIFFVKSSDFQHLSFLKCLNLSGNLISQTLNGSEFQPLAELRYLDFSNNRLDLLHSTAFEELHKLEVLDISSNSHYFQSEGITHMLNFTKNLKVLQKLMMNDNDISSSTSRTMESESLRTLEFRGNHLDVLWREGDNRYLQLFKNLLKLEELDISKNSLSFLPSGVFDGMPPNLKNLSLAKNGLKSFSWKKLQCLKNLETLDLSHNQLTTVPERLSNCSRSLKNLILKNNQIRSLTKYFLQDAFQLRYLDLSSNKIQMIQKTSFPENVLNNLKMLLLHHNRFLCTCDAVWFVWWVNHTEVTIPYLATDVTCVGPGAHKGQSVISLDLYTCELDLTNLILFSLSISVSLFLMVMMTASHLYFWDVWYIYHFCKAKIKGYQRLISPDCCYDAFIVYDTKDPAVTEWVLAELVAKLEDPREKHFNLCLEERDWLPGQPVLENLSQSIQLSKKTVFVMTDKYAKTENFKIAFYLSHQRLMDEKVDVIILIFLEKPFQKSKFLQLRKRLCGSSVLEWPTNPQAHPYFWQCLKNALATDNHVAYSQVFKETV

Compound: CO[C@@H]1[C@H](OP(=O)(S)OC[C@H]2O[C@@H](n3ccc(N)nc3=O)C[C@@H]2OP(=O)(S)OC[C@H]2O[C@@H](n3ccc4c(=O)[nH]c(N)nc43)C[C@@H]2OP(=O)(S)OC[C@H]2O[C@@H](n3cc(C)c(=O)[nH]c3=O)C[C@@H]2OP(=O)(S)OC[C@H]2O[C@@H](n3cc(C)c(=O)[nH]c3=O)C[C@@H]2OP(=O)(S)OC[C@H]2O[C@@H](n3ccc(N)nc3=O)C[C@@H]2OP(=O)(S)OC[C@H]2O[C@@H](n3cc(C)c(=O)[nH]c3=O)C[C@@H]2OP(=O)(S)OC[C@H]2O[C@@H](n3ccc(N)nc3=O)C[C@@H]2OP(=O)(S)OC[C@H]2O[C@@H](n3cc(C)c(=O)[nH]c3=O)C[C@@H]2OP(=O)(S)OC[C@H]2O[C@@H](n3cnc4c(=O)[nH]c(N)nc43)C[C@@H]2OP(=O)(S)OC[C@H]2O[C@@H](n3cc(C)c(=O)[nH]c3=O)C[C@@H]2O)[C@@H](COP(=O)(S)O[C@H]2[C@@H](OC)[C@H](n3cnc4c(=O)[nH]c(N)nc43)O[C@@H]2COP(=O)(S)O[C@H]2C[C@H](n3cc(C)c(=O)[nH]c3=O)O[C@@H]2COP(=O)(S)O[C@H]2C[C@H](n3ccc(N)nc3=O)O[C@@H]2COP(=O)(S)O[C@H]2C[C@H](n3cc(C)c(=O)[nH]c3=O)O[C@@H]2COP(=O)(S)O[C@H]2C[C@H](n3cnc4c(N)ncnc43)O[C@@H]2COP(=O)(S)O[C@H]2C[C@H](n3cc(C)c(=O)[nH]c3=O)O[C@@H]2COP(=O)(S)O[C@@H]2[C@H](O)[C@@H](n3ccc(N)nc3=O)O[C@H]2CO)O[C@H]1n1ccc(=O)[nH]c1=O (some centres undefined)
- Activity [1]: Active
- Activity [2]: inactive
- Activity [3]: Active
- Activity [4]: inactive
- Activity [5]: inactive
- Activity [6]: inactive
- Activity [7]: inactive
- Activity [8]: inactive
- Activity [9]: inactive
- Activity [10]: inactive
- Activity [11]: inactive
- Activity [12]: inactive
- Activity [13]: inactive
- Activity [14]: Active
- Activity [15]: Active
- Activity [16]: Active
- Activity [17]: Active
- Activity [18]: Active
- Activity [19]: Active

Reference: ChEMBL document CHEMBL1140884, “Oligodeoxyribonucleotide-based antagonists for Toll-like receptors 7 and 9” (2009)
